pIC50: −log10 of the molar value.

Experiment [1] deals with Staphylococcus aureus. Briefly: Antimicrobial activity against methicillin-susceptible Staphylococcus aureus NRS52 infected in human THP-1 cells assessed as change in bacterial count after 24 hrs at pH 5.5. The note with it: NRS52, THP-1, 24 h. The class given is functional, organism-based. In outline:
(§1)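 THP-1 macrophages infected as described previously, with a postphagocytosis inoculum of 1.5 × 10⁶ to 3.0 × 10⁶ CFU/mg cell protein. Cells were exposed 24 h to increasing extracellular antibiotic concentrations. Response is the change in log10 CFU/mg protein from the inoculum (n = 3), fitted to a Hill function. E0 and Emax were extrapolated to infinitely low and high concentrations. EC50 and static concentration (graphical interpolation) are expressed as multiples of the broth MIC at pH 5.5 or 7.4.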

For experiment [2], the system named is Staphylococcus aureus. Description: Antimicrobial activity against Panton-valentine leucocidin-positive community-acquired methicillin-resistant Staphylococcus aureus N4042228 infected in human THP-1 cells assessed as bacterial count per mg of cell protein at high extracellular compound concentration after 24 hrs. The experiment is classed as functional. In outline:
(§2)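 THP-1 human macrophages infected with S. aureus (postphagocytosis inoculum 1.5 × 10^6 to 3.0 × 10^6 CFU/mg cell protein), then incubated 24 h with increasing extracellular antibiotic concentrations. Change in log10 CFU/mg cell protein from the postphagocytosis inoculum, n = 3. Hill function fitted on log-transformed data. Low-concentration value (E0) and high-concentration value (Emax) are extrapolated. Where a pH is given, concentrations are expressed as multiples of the broth MIC at that pH.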

In experiment [3] the test system is Staphylococcus aureus. Briefly: Antimicrobial activity against methicillin-susceptible Staphylococcus aureus […] infected in human THP-1 cells assessed as bacterial count per mg of cell protein at high extracellular compound concentration after 24 hrs. The experiment is classed as functional. In outline: (§3)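 Human THP-1 macrophage-like cells were infected with S. aureus to a postphagocytosis inoculum of 1.5 × 10^6 to 3.0 × 10^6 CFU/mg cell protein. Cells were then exposed 24 h to increasing extracellular antibiotic concentrations. Response was the log10 CFU change per mg protein from the postphagocytosis inoculum, n = 3. A Hill function was fitted on log-transformed axes. E0 and Emax were extrapolated to infinitely low and high concentrations. Cs was read by graphical interpolation. Concentrations were expressed as multiples of the broth MIC at pH 5.5 or pH 7.4.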

Experiment [4] has as its system Staphylococcus aureus. Briefly: Antimicrobial activity against methicillin-susceptible Staphylococcus aureus […] infected in human THP-1 cells assessed as bacterial count per mg of cell protein at high extracellular compound concentration after 24 hrs at pH 5.5. The class given is functional. In outline: as §3
The test system of experiment [5] is Staphylococcus aureus. Briefly: Bacteriostatic activity against Panton-valentine leucocidin-positive community-acquired methicillin-resistant Staphylococcus aureus isolate MEH2225605 infected in human THP-1 cells assessed as change in bacterial count after 24 hrs at pH 5.5. The class given is functional. In outline:
as §1

For experiment [6], the system named is Staphylococcus aureus. Briefly: Antimicrobial activity against hospital-acquired vancomycin-intermediate Staphylococcus aureus NRS18 infected in human THP-1 cells assessed as bacterial count per mg of cell protein at high extracellular compound concentration after 24 hrs. The experiment is classed as functional. In outline:
as §3

In experiment [7] the test system is Staphylococcus aureus. Briefly: Antimicrobial activity against Panton-valentine leucocidin-positive community-acquired methicillin-resistant Staphylococcus aureus N4090440 infected in human THP-1 cells assessed as change in bacterial count after 24 hrs at pH 5.5. The experiment is classed as functional, organism-based. The settings on record: N4090440, THP-1, 24 h. In outline:
as §2

The target in the next experiment is T1, MecA (Staphylococcus aureus, UniProt Q7DHH4).
T1 sequence (Q7DHH4 whole entry): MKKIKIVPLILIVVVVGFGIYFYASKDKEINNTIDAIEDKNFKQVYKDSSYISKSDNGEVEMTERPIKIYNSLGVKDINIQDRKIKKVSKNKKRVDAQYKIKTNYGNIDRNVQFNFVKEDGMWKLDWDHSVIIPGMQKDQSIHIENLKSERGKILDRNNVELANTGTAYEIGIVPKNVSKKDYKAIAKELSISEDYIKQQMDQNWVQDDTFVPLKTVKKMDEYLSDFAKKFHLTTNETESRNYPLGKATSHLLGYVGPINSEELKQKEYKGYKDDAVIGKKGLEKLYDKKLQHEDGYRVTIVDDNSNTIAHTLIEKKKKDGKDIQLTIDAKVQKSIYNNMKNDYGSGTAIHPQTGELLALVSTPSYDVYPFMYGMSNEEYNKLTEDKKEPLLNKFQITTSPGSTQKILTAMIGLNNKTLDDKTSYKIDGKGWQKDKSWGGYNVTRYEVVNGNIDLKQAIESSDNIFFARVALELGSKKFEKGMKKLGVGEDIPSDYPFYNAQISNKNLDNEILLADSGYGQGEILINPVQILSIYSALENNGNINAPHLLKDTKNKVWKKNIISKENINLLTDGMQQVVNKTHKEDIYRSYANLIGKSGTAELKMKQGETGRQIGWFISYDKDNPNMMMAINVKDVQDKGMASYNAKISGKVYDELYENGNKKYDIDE
Description: Binding affinity to Staphylococcus aureus ATCC […] PBP2a by Western blotting at pH 7.4 in presence of 100 uM Bocillin FL. In outline: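 Soluble truncated PBP 2a (ΔM1-Y23) was expressed in E. coli Rosetta 2(DE3) and purified. It was preincubated 25 min at 37°C with increasing cephalosporin concentrations, then 100 μM Bocillin FL was added for 25 min at 37°C at pH 5.5 or 7.4. Samples were run on SDS-PAGE and blotted with anti-bodipy antibody plus HRP secondary. Bands were detected by chemiluminescence and quantified by densitometry.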

In experiment [8] the test system is Staphylococcus aureus. Briefly: Antimicrobial activity against methicillin-susceptible Staphylococcus aureus NRS52 infected in human THP-1 cells assessed as bacterial count per mg of cell protein at high extracellular compound concentration after 24 hrs at pH 7.4. The class given is functional. In outline: as §3
The subject of experiment [9] is Staphylococcus aureus. Briefly: Bacteriostatic activity against hospital-acquired vancomycin-intermediate Staphylococcus aureus NRS126 infected in human THP-1 cells assessed as change in bacterial count after 24 hrs at pH 7.4. The experiment is classed as functional. In outline: as §1
In experiment [10] the test system is Staphylococcus aureus. Briefly: Antimicrobial activity against hospital-acquired vancomycin-intermediate Staphylococcus aureus NRS18 infected in human THP-1 cells assessed as bacterial count per mg of cell protein at high extracellular compound concentration after 24 hrs at pH 7.4. The experiment is classed as functional. In outline:
as §3

In experiment [11] the test system is Staphylococcus aureus. Description: Antimicrobial activity against hospital-acquired methicillin-resistant Staphylococcus aureus ATCC 33591 infected in human THP-1 cells assessed as bacterial count per mg of cell protein at low extracellular compound concentration after 24 hrs. The experiment is classed as functional. In outline: as §1
Experiment [12] concerns Staphylococcus aureus. Briefly: Antimicrobial activity against methicillin-susceptible Staphylococcus aureus […] infected in human THP-1 cells assessed as bacterial count per mg of cell protein at low extracellular compound concentration after 24 hrs. The experiment is classed as functional. In outline:
as §3

Experiment [13] has as its system Staphylococcus aureus. Description: Bacteriostatic activity against methicillin-susceptible Staphylococcus aureus ATCC 25923 infected in human keratinocytes assessed as change in bacterial count after 24 hrs. The experiment is classed as functional. In outline: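 Primary human skin keratinocytes were grown in defined keratinocyte serum-free medium and infected with S. aureus to 1.5 × 10^6 to 3.0 × 10^6 CFU/mg cell protein. Cells were exposed 24 h to increasing extracellular concentrations. Response was the log10 CFU change from the postphagocytosis inoculum, fitted by a Hill equation with slope 1. Cs is the concentration giving CFU equal to the original inoculum, found by graphical interpolation.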

Experiment [14] deals with Staphylococcus aureus. Description: Antimicrobial activity against Panton-valentine leucocidin-positive community-acquired methicillin-resistant Staphylococcus aureus N4042228 infected in human THP-1 cells assessed as change in bacterial count after 24 hrs at pH 5.5. The experiment is classed as functional, organism-based. The note with it: N4042228, THP-1, 24 h. In outline: as §2

As for `Nc1nc(/C(=N/O)C(=O)N[C@@H]2C(=O)N3C(C(=O)O)=C(/C=C4\CCN([C@@H]5CCNC5)C4=O)CS[C@H]23)ns1` [CEFTOBIPROLE], the EC50 in the experiment with Staphylococcus aureus [1] worked out at 0.41 × MIC; in the experiment with Staphylococcus aureus [7], 0.54 × MIC; with Staphylococcus aureus [14] it was 0.54 × MIC. Besides, the log10cfu is -1.12 in the experiment with Staphylococcus aureus [2]; -1.15 in the experiment with Staphylococcus aureus [3]; 1.04 in the experiment with Staphylococcus aureus [4]; -1.34 in the experiment on Staphylococcus aureus [6]; -1.04 in the experiment on Staphylococcus aureus [8]; -0.99 in the experiment on Staphylococcus aureus [10]. The log10cfu amounted to 2.47 in the experiment with Staphylococcus aureus [11] and 3.49 in the experiment on Staphylococcus aureus [12]. Also, the Activity worked out at 1.45 × MIC in the experiment on Staphylococcus aureus [5], 0.74 ×MIC with Staphylococcus aureus [9] and 0.91 mg/L in the experiment on Staphylococcus aureus [13]. In addition, at MecA, the negative logarithm of the IC50 (pIC50) was 5.10.

The pIC50 is the negative decadic logarithm of the IC50, by convention in mol/L.

The values above are taken from ChEMBL document CHEMBL1649438, “Activities of ceftobiprole and other cephalosporins against extracellular and intracellular (THP-1 macrophages and keratinocytes) forms of methicillin-susceptible and methicillin-resistant Staphylococcus aureus” (Antimicrob Agents Chemother, 2009).
